An excerpt weighted towards active compounds, which were near 3.3% of everything screened.
Myeloid diff MLP = myeloid differentiation induction. ER-HoxA9 myeloid progenitors, lysozyme-GFP differentiation, flow cytometry. calls only at 10 µM. 1% of 360,000 active;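 active = normalized GFP-positive differentiation at or above the plate's own cutoff, the solvent-only control mean plus 3 SD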;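 note: cells exposed to compound for four days before flow analysis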
Granule exo inh = lytic granule exocytosis inhibition; inhibition, % at 10 µM; TALL-104 LAMP-1 surface exposure, flow cytometry; cells stimulated with thapsigargin and PMA; 0.66% of 360,000 active;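 active = inhibition above about 55%, limit read from the data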
Arr AP2 block = human beta-arrestin and AP2 interaction inhibition | FITC-arrestin peptide / GST-AP2 beads, flow cytometry; AP2 beta2 appendage carries R879A mutation | inhibition, % at 10 µM | 0.31% of 340,000 active | AID 504490;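 active = inhibition above a set limit, near 3 SD of compounds lacking own fluorescence, cut at about 54% in these data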;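 note: plate controls were DMSO wells for no effect and 5 µM unlabelled arrestin peptide for full effect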
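Test system: GST-tagged AP2 beta2-adaptin appendage (R879A) on 4 µm glutathione beads; also added: fluorescein-tagged arrestin peptide at 50 nM final; timing: 12 min plus 1 h, RT; signal: flow cytometry, FL1 (488/535 nm); read-out: percent drop in bead-associated FITC signal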
ABCB6 inh MLPCN = human ABCB6 transporter inhibition. Q9NP58. K562-ABCB6 porphyrin accumulation, flow cytometry, 1 h; active compounds read low. fluorescence ratio to DMSO, % at 10 µM. 0.19% of 360,000 active;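 active = fluorescence ratio to DMSO below 75%, the collection mean minus 3 SD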;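 note: signal is porphyrin accumulated inside mitochondria; 100% equals median channel fluorescence of DMSO control wells; lower ratio means ABCB6 inhibition with less porphyrin fluorescence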
CendR NRP1 mod = modulators of CendR peptide binding to human neuropilin-1; O14786; FAM-RPARPAR peptide binding to NRP-1, fluorescence polarization; inhibition, % at 25 µM; 0.85% of 360,000 active;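 active = inhibition or corrected inhibition above about 18%, plus a signal ratio from 0.5 to 1.5, limit read from the data, passing the limit was not always enough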
Target sequence (O14786 whole entry, looked up): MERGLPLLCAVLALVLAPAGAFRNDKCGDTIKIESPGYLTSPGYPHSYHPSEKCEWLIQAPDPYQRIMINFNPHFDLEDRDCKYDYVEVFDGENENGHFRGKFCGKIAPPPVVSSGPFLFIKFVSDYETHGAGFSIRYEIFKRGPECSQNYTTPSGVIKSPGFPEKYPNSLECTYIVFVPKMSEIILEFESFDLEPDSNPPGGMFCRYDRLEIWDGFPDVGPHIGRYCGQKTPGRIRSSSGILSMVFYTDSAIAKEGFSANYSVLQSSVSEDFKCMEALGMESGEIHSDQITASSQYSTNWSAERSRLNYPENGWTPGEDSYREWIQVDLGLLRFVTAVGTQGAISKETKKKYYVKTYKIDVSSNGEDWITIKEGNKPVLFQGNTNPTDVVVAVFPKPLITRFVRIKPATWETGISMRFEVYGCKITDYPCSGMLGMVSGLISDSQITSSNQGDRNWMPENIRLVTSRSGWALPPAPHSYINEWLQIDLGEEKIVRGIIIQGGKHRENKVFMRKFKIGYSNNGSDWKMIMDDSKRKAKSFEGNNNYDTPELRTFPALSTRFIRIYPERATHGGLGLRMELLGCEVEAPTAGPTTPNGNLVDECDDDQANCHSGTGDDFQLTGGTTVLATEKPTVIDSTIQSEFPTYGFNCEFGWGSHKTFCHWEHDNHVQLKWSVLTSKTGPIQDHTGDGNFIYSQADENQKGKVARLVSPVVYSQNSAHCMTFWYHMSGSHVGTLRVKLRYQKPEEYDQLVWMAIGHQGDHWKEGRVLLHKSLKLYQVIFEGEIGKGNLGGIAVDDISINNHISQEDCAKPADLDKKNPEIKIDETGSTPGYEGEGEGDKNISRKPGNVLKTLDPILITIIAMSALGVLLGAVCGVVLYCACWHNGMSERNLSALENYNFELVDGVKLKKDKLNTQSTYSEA
ATG4B inh = blocks human ATG4B protease cleavage of LC3 substrate; ATG4B cleavage of LC3-PLA2, NBD-HPC fluorescence, 1 h; inhibition, % at 8.33 µM; 0.51% of 340,000 active; in the data active = inhibition above about 40%
Granule exo CP1 = lytic granule exocytosis inhibition. shares compounds with Granule exo inh. TALL-104 cells, LAMP-1 externalization, flow cytometry; stimulated with PMA plus thapsigargin. inhibition, % at 10 µM. 11% of 1,500 active; in the data active = inhibition above about 60%;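 note: 0% = stimulated vehicle wells and 100% = unstimulated wells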
Numbers without * were called inactive; i = inactive; · = not tested or not shown; + = active, no number.

SMILES	Myeloid diff MLP	Granule exo inh	Arr AP2 block	ABCB6 inh MLPCN	CendR NRP1 mod	ATG4B inh	Granule exo CP1
COc1ccc(CNS(=O)(=O)c2cc(CN3C(=O)c4cccnc4C3=O)ccc2OC)cc1	i	-1.5	10.2	97.0	-8.5	-9.3	·
CCOC(=O)c1ccc(N/C(=N\S(=O)(=O)c2ccc(F)cc2F)c2ccccc2)cc1	i	-1.9	7.0	95.0	11.8	-4.2	·
CCOC(=O)c1c(CSc2cccs2)n(C)c2cc(Br)c(O)c(CN(C)C)c12	i	89.6*	24.1	93.0	-6.7	0.4	14.9
CCNCC(=O)N1c2ccccc2CCc2ccc(NC(=O)OCC)cc21	i	57.0*	31.8	95.0	-3.4	9.8	-14.2
CN(C)CCC(=O)C(Cc1ccccc1)c1ccccc1 (centres undefined)	i	96.8*	4.0	99.0	0.1	3.4	18.4
CCCn1c(C(O)c2cccc(OC)c2)nc2ccccc21 (centres undefined)	i	73.2*	26.6	99.0	5.3	-3.6	-12.8
Fc1cccc(Cc2c(-c3ccco3)nc3c4ccccc4ccn23)c1	i	86.9*	·	96.0	-35.4	·	30.9
Clc1ccc(OCCCNCc2ccccc2)c2ccccc12	i	99.4*	3.1	92.0	5.1	18.9	6.4
COc1ccc(NC(=O)CC(=O)Nc2ccc(OC)cc2OC)c(OC)c1	i	0.4	5.5	103.0	-3.7	-3.9	·
COc1ccc(OC)c(S(=O)(=O)Nc2cccc3ccccc23)c1	i	14.2	-3.3	102.0	0.7	-5.2	·
CC(=O)N1CCN(C(=O)c2ccc(OC3CCN(Cc4ccccn4)CC3)cc2)CC1	i	10.4	10.4	101.0	6.7	14.3	·
O=C(Nc1cnn(Cc2ccccc2)c1)c1cc2nc(-c3ccco3)cc(C(F)(F)F)n2n1	i	96.2*	4.5	99.0	-2.9	20.9	-4.9
COc1ccc(OC)c(NC(=O)CCNC(=O)Cn2ccc3ccccc3c2=O)c1	i	-2.7	-4.8	97.0	7.9	-0.8	·
O=C(CCc1nnc(C2CCCCC2)o1)NCc1cccc(-n2cccn2)c1	i	-2.3	-1.4	97.0	-4.4	-15.8	·
CC(C)(C)OC(=O)N1CCC(C(=O)N[C@@H](Cc2ccccc2)C(=O)O)(c2ccccc2)CC1	i	0.2	-0.8	97.0	5.6	-8.1	·
CCOc1ccc(OCc2ccc(C(=O)N3CCCC(C)C3)cc2)cc1 (centres undefined)	i	2.3	-4.8	99.0	8.1	37.8	·
COc1ccc(-n2nc3c(N4CCC(C(=O)NCCc5ccccc5C)CC4)nnc(C)c3c2C)cc1	i	7.8	1.0	101.0	7.3	9.4	·
OCC1(Cc2ccccc2Cl)CCN(C/C=C/c2ccccc2)CC1	i	-3.4	5.2	95.0	-1.4	-10.1	·
Cc1cc(C)cc(CN2C(=O)NC3(CCCCCC3)C2=O)c1	i	-19.9	-3.3	95.0	3.6	10.3	·
CCCCC[C@@H](C)N1C[C@@H](COCc2ccccc2)Oc2cc(N3CC[C@@H](N(C)C)C3)ccc2S1(=O)=O	i	58.1*	·	96.0	5.8	·	68.1*
Clc1ccc(-c2noc3c2-c2nc(Cc4cccc5ccccc45)sc2CC3)cc1	i	73.7*	34.9	95.0	0.2	-4.0	-13.5
CCCCCN(C(=O)COC(=O)CSc1ccc([N+](=O)[O-])cc1)c1c(N)n(CCCC)c(=O)[nH]c1=O	i	-6.8	-0.5	96.0	-3.1	-8.4	·
CC(C)N(C(=O)CN1C(=O)NC(c2ccccc2)(c2ccccc2)C1=O)C(C)C	i	-3.8	3.8	101.0	14.9	-13.9	·
O=C(Nc1ccccc1NC(=O)c1ccccc1Cl)c1ccccc1Cl	i	-3.8	35.5	100.0	12.2	-0.1	·
CCc1ccc(NC(=O)CSCCO)cc1	i	85.2*	-0.1	100.0	-4.9	-11.2	-12.5
SMILES	Myeloid diff MLP	Granule exo inh	Arr AP2 block	ABCB6 inh MLPCN	CendR NRP1 mod	ATG4B inh	Granule exo CP1
Cc1cccc(CC(=O)N2CCN(C(=O)c3ccco3)CC2)c1	i	4.8	5.3	98.0	-0.4	-3.5	·
O=C1CC(N2CCN(c3nc4ccccc4s3)CC2)C(=O)N1c1ccc(F)cc1 (centres undefined)	·	1.6	-0.2	102.0	0.8	-10.9	·
COc1ccc(-c2cn[nH]c2-c2ccc(OCc3ccccc3)cc2O)cc1OC	i	64.2*	-27.8	98.0	-1.5	6.5	-3.9
CCCCCCCCC(c1nc2ccccc2[nH]1)N1CCN=C1c1cc2ccccc2[nH]1 (centres undefined)	i	75.6*	·	101.0	-8.0	·	44.6
Cn1ncc2c(=O)[nH]nnc21	i	-4.7	8.9	97.0	0.5	-4.0	·
CSC1=NC(C)(C)C=C(/C=C/c2ccc(Cl)cc2Cl)N1	+	74.7*	-3.4	104.0	-7.4	-6.1	27.4
CC1CC(=O)c2cnc(N3CCOCC3)nc2C1 (centres undefined)	i	100.3*	9.6	98.0	2.9	-7.7	-4.1
Cc1cccc(C(=O)OCC(=O)c2c(N)n(CC(C)C)c(=O)n(C)c2=O)c1[N+](=O)[O-]	i	-3.6	-9.4	98.0	2.2	-3.6	·
Cc1cc(C(=O)NCc2cccs2)c(C)o1	i	-1.2	0.9	102.0	-11.2	4.1	·
Cc1ccc(/C=C2/NC(=O)N(Cc3ccccc3)C2=O)o1	i	57.5*	-18.1	213.0	-83.0	-3.3	-9.1
c1ccc(COc2ccc(-c3cc4nc(NCCN5CCOCC5)ccn4n3)cc2)cc1	i	61.4*	·	94.0	-37.3	·	15.1
O=C(NC1CC1)c1cccc(Nc2ccc(-c3ccc4c(c3)OCCO4)nn2)c1	i	71.0*	-9.1	98.0	-7.4	-12.0	2.9
CC(C)(C)C1CCC(=O)N(CCOc2ccccc2)CC1 (centres undefined)	i	67.1*	0.1	100.0	-2.0	-3.8	-13.4
CCN(CC)C(=O)C(=O)N/N=C/c1ccc(C(=O)OC)cc1	i	-0.5	-7.1	100.0	1.2	2.9	·
O=C(COC(=O)CC12CC3CC(CC(C3)C1)C2)Nc1cccnc1Cl	i	-0.8	0.2	103.0	-11.4	-8.1	·
CCCCc1ccc(NC(=O)CSc2nc(=O)n(CCN(CC)CC)c3c2CCCC3)cc1	i	81.7*	3.4	100.0	-3.6	-17.7	-1.6
O=C(CCN1CCCCC1)c1cccc(Cl)c1	i	1.8	14.7	102.0	8.0	-2.0	·
O=C(Cn1sc2ccccc2c1=O)NC12CC3CC(CC(C3)C1)C2	i	103.9*	29.7	101.0	-8.8	-8.2	99.6*
CCOC(=O)C1(CCOc2ccccc2)CCN(Cc2ccc(OC)c(O)c2)CC1	i	71.0*	3.3	101.0	2.2	1.8	-12.3
CCCCC1=CC2=CC(=O)C(C)(OC(=O)CC)C(=O)C2=CN1Cc1ccccc1 (centres undefined)	i	6.0	0.6	109.0	6.3	-8.2	·
CCn1c(=O)c2cc(C(=O)NCCC(C)C)sc2c2ccccc21	i	70.6*	-17.6	96.0	-5.8	8.6	-8.5
S=C(Nc1ccccc1Cl)NC1CC2CCCC(C1)N2C1CC1 (centres undefined)	i	87.1*	32.1	98.0	1.7	-0.3	-3.4
